Active and inactive are the calls of the source. The calls are words filed in the database; no cut-off is given here.
What was measured:
[1] = test system: Hepatitis C virus; assay: Antiviral activity against Hepatitis C virus infected in cells assessed as log reduction in viral RNA level from baseline at 4500 mg administered BID for 14 days by Replicon Assays; format: functional, Hepacivirus hominis
[2] = target: Human immunodeficiency virus type 1 reverse transcriptase (Human immunodeficiency virus 1, UniProt Q72547); assay: Inhibition of Human immunodeficiency virus 1 reverse transcriptase expressed in Escherichia coli by scintillation proximity assay
Procedure, shortened: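 N-terminal His6 HIV-1 RT was expressed in E. coli BL21(DE3), induced overnight at 37°C with 0.4 mM IPTG. The homodimer was purified by Ni-NTA and heparin chromatography. Activity was measured by scintillation proximity assay at 2.5 nM enzyme, with efavirenz as reference inhibitor.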

[3] = target: T1, DNA polymerase alpha catalytic subunit (Homo sapiens, UniProt P09884); assay: Inhibition of human DNA polymerase alpha
T1 sequence (P09884 whole entry): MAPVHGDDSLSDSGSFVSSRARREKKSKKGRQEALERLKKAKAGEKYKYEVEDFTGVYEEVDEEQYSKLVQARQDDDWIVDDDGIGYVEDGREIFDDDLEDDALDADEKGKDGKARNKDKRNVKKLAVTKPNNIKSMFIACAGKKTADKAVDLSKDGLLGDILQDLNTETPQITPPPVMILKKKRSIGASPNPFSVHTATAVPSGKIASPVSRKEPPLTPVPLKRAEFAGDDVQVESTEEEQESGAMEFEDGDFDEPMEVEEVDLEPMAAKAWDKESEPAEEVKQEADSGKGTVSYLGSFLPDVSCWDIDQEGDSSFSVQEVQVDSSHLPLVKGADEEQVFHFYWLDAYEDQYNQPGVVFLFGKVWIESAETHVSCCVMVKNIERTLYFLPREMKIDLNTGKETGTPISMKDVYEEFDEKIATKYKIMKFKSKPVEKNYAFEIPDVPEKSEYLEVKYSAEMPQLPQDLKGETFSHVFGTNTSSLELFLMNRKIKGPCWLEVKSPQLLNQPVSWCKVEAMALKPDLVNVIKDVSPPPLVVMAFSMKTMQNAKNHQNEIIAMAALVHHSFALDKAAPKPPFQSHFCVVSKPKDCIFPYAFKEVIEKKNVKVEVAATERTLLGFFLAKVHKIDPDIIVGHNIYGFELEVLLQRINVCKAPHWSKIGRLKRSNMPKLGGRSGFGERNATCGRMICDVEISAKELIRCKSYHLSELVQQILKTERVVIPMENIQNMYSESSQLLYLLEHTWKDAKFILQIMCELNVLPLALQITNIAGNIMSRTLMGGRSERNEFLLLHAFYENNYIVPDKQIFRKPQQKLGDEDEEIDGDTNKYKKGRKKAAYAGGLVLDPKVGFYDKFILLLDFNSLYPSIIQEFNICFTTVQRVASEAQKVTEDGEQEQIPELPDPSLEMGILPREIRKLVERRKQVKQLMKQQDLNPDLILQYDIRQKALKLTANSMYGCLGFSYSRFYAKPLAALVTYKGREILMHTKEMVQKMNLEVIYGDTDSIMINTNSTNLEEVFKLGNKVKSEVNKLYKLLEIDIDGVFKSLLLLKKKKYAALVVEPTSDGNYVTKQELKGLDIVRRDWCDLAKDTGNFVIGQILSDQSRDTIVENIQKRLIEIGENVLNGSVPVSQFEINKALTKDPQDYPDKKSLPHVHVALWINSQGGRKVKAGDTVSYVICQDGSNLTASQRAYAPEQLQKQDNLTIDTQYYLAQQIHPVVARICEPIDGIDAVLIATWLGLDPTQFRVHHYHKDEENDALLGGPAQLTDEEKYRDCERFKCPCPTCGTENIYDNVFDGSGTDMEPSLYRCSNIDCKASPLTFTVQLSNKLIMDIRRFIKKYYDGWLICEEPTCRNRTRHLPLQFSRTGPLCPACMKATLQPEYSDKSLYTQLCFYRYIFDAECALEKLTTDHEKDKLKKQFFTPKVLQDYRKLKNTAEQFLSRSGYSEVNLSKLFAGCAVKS
Procedure, shortened: (§1)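 Each enzyme–compound pair was tested in duplicate over 0.8 to 100 μM, with 100 μM as the highest dose. Each run included a no-inhibitor control, a solvent dilution (0.016 to 2% DMSO) and the relevant reference inhibitor. Percent inhibition at 100 μM was recorded for polymerase γ.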

[4] = Inhibition of Dengue virus RNA-dependent RNA polymerase; procedure, shortened: as §1
[5] = target: DNA polymerase beta (Homo sapiens, UniProt P06746); assay: Inhibition of human DNA polymerase beta; procedure, shortened: as §1
[6] = target: T2, DNA polymerase subunit gamma-1 (Homo sapiens, UniProt P54098); assay: Inhibition of human DNA polymerase gamma; procedure, shortened: as §1
T2 sequence (P54098 whole entry): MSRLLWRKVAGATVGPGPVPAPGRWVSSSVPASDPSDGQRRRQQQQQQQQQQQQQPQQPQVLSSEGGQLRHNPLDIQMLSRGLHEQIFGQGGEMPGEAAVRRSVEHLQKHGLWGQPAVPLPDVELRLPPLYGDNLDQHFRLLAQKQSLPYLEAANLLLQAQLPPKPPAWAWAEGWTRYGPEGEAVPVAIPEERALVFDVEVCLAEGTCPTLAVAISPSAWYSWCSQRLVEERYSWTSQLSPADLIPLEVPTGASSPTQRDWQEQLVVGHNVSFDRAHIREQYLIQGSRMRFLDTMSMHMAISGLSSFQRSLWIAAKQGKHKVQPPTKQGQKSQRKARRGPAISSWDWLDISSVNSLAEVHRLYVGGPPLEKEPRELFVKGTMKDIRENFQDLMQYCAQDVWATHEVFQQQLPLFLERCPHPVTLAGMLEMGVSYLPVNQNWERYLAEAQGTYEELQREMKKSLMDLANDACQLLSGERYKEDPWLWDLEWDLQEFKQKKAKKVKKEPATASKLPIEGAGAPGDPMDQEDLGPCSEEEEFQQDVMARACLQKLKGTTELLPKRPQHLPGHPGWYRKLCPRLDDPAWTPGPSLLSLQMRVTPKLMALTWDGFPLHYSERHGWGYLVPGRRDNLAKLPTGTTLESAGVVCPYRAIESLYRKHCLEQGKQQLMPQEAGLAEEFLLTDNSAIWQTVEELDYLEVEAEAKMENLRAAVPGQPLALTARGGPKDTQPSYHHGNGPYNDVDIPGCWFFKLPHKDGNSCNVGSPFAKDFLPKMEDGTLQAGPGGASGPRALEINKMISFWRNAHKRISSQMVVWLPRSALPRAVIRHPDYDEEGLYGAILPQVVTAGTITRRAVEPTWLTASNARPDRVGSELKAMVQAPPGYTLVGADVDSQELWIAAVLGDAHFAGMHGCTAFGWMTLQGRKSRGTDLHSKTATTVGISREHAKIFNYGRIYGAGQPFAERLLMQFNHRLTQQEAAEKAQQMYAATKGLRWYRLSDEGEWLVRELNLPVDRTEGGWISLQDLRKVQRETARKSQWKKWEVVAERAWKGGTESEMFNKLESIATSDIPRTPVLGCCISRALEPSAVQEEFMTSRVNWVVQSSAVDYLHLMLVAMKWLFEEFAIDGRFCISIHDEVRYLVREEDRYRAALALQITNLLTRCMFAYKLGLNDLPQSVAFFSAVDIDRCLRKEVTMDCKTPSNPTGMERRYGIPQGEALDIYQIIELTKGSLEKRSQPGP

[7] = Cytotoxicity against LTR-Luc transfected human MT4 cells […] after 3 days by ATPLite assay; format: cell-based
[8] = Cytotoxicity against CMV-Luc transfected human HuH7 cells after 5 days; format: cell-based, Huh-7; details: CMV-Luc transfected HuH7 cells
[9] = test system: Hepatitis C virus; assay: Antiviral activity against Hepatitis C virus 1b infected in human HuH7 cells assessed as inhibition of viral replication after 3 days by luciferase reporter assay; format: functional, organism-based, Hepacivirus hominis, genotype 1b, Huh-7; details: Hepatitis C virus, genotype 1b, Huh-7, 72 h
Procedure, shortened: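 HCV 1b subgenomic luciferase reporter replicon (clone ET) cells, 2,500 per well, were exposed to a nine-point 1/4 dilution series for 3 days. Replication was read as luciferase activity. Values are means ± SD from 2 to 23 independent experiments run in quadruplicate.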

[10] = test system: Hepatitis C virus; assay: Inhibition of Hepatitis C virus 1b J4 recombinant NS5B Cdelta 21 RNA dependent RNA polymerase overexpressed in Escherichia coli BL21 (DE3); design: species or system Hepatitis C virus subtype 1b
[11] = test system: Hepatitis C virus; assay: Inhibition of Hepatitis C virus 1b J4 recombinant NS5B Cdelta 21 RNA dependent RNA polymerase mediated formation of first phosphodiester bond during the polymerization reaction at 10 uM after 60 mins; details: Hepatitis C virus subtype 1b
Procedure, shortened: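 Buffer was 50 mM HEPES pH 7.5, 5 mM MgCl2, 5 mM MnCl2, 10 mM KCl, 1 mM DTT, at room temperature. In the time course, incubation was lengthened with inhibitor held at 10 μM. Products were phenol-extracted, ethanol-precipitated, denatured 3 min at 95°C, run on 8 M urea–20% polyacrylamide gels, and imaged.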

With [N-]=[N+]=N[C@]1(CO)O[C@@H](n2ccc(N)nc2=O)[C@H](O)[C@@H]1O [4'-AZIDOCYTIDINE] the FC [1] was 3.7.
COc1ccc(C2C3=C(CC(C)(C)CC3=O)Nc3ccccc3N2C(C)=O)cc1OCc1ccccc1 (stereo unspecified) gave an IC50 [2] of over 32 µM, an IC50 [3] of over 100 µM and an IC50 [4] of over 100 µM. The IC50 [5] was over 100 µM, the IC50 [6] was over 100 µM and the CC50 at 72 h [7] was 32 µM. It also gave a CC50 at 120 h [8] of 32 µM, an EC50 [9] of 12.3 µM and an IC50 [10] of 7.9 µM.
For CC(=O)N1c2ccccc2NC2=C(C(=O)CC(C)(C)C2)C1c1ccc(OCc2ccccc2)c(Cl)c1 (single isomer, unassigned; 4a), the inhibition [11] was “Active”.

— ChEMBL document CHEMBL1671641, “1,5-benzodiazepines, a novel class of hepatitis C virus polymerase nonnucleoside inhibitors” (Antimicrob Agents Chemother, 2008)
